# Key:
# [1] = Cytotoxicity against human WI38 cells after 48 hrs by SRB assay; format: cell-based; details: WI-38, 48 h
# In short: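 WI-38 human fetal lung fibroblasts (passages 21–50) in EMEM with 10% FBS, 2 mM L-glutamine and gentamicin, at 37 °C and 5% CO2. Seeded at 10 000 cells/well, grown 24 h, then given compound in DMSO diluted in medium to 5 concentrations for 48 h. Cells were fixed with cold 50% TCA and stained with SRB, and dye was read at 540 nm. IC50 by non-linear regression against untreated controls.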
# Plasmodium falciparum [2] = assay: Antimalarial activity against Plasmodium falciparum FCR3 after 48 hrs by parasite lactate dehydrogenase assay; format: functional, organism-based; details: FCR3, 48 h
# In short: (§1)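 Parasite survival read by parasite lactate dehydrogenase (pLDH) assay. Single-concentration prescreen at […]; compounds with 0–15% survival were taken to dose–response. Ten three-fold serial dilutions in triplicate, incubated 48 h in a gassed airtight box, developed with NBT/PES. IC50 from sigmoidal curve of % survival relative to control against log concentration.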
# Plasmodium falciparum [3] = assay: Antimalarial activity against Plasmodium falciparum 3D7 after 48 hrs by parasite lactate dehydrogenase assay; format: functional, organism-based; details: 3D7, 48 h; in short: as §1
# [4] = Cytotoxicity against human WI38 cells assessed as cell viability at 1 uM after 48 hrs by SRB assay; format: cell-based, WI-38; details: read-out: Activity
# In short: (§2)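 WI-38 fibroblasts (passages 21–50) were seeded at 10 000 cells/well for 24 h, then exposed for 48 h to compound dissolved in DMSO and diluted in medium. Viable cells were fixed with cold 50% trichloroacetic acid and stained with sulforhodamine B. Bound dye was extracted with 10 mM Tris base and read at 540 nm. Viability relative to drug-free cells.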
# [5] = Cytotoxicity against human WI38 cells assessed as cell viability at 0.1 uM after 48 hrs by SRB assay; format: cell-based, WI-38; details: read-out: Activity; in short: as §2
# [6] = Cytotoxicity against human WI38 cells assessed as cell viability at 100 uM after 48 hrs by SRB assay; format: cell-based, WI-38; details: read-out: Activity; in short: as §2
# [7] = Cytotoxicity against human WI38 cells assessed as cell viability at 0.01 uM after 48 hrs by SRB assay; format: cell-based, WI-38; details: read-out: Activity; in short: as §2
# [8] = Cytotoxicity against human WI38 cells assessed as cell viability at 10 uM after 48 hrs by SRB assay; format: cell-based, WI-38; details: read-out: Activity; in short: as §2
Structure (SMILES),IC50 [1],IC50 (Plasmodium falciparum [2]),IC50 (Plasmodium falciparum [3]),"viability at 48 h, 1 µM [4]","viability at 48 h, 0.1 µM [5]","viability at 48 h, 100 µM [6]","viability at 48 h, 0.01 µM [7]","viability at 48 h, 10 µM [8]"
COc1ccc2c(c1)[C@@H]1O[C@H](COCc3ccccc3)[C@@H](OCc3ccccc3)[C@H](OCc3ccccc3)[C@H]1CS2(=O)=O,> 100000 nM,1950 nM,2500 nM,,,,,
Cc1ccc2c(c1)[C@H]1O[C@H](COCc3ccccc3)[C@@H](OCc3ccccc3)[C@H](OCc3ccccc3)[C@H]1CS2(=O)=O,> 100000 nM,1930 nM,2320 nM,94.6%,95.7%,68.5%,99.5%,91.7%
COc1ccc2c(c1)[C@H]1O[C@H](COCc3ccccc3)[C@@H](OCc3ccccc3)[C@H](OCc3ccccc3)[C@H]1CS2,> 100000 nM,1730 nM,> 100000 nM,93.8%,95.8%,61%,97%,90.8%
COc1ccc2c(c1)[C@H]1O[C@H](COCc3ccccc3)[C@@H](OCc3ccccc3)[C@H](OCc3ccccc3)[C@H]1C[S@+]2[O-],> 100000 nM,2620 nM,2750 nM,97.4%,100%,79.9%,99.8%,95.8%
Cc1cccc2c1S(=O)(=O)C[C@@H]1[C@@H](OCc3ccccc3)[C@H](OCc3ccccc3)[C@@H](COCc3ccccc3)O[C@@H]21,> 100000 nM,2140 nM,3400 nM,,,,,
CC(C)(C)c1ccc2c(c1)[C@H]1O[C@H](COCc3ccccc3)[C@@H](OCc3ccccc3)[C@H](OCc3ccccc3)[C@H]1CS2(=O)=O,> 100000 nM,280 nM,390 nM,92.7%,96.3%,71.7%,96.7%,91%
Cc1cccc2c1S(=O)(=O)C[C@@H]1[C@@H](OCc3ccccc3)[C@H](OCc3ccccc3)[C@@H](COCc3ccccc3)O[C@H]21,> 100000 nM,1620 nM,2340 nM,,,,,
CC(C)(C)c1ccc2c(c1)[C@@H]1O[C@H](COCc3ccccc3)[C@@H](OCc3ccccc3)[C@H](OCc3ccccc3)[C@H]1CS2(=O)=O,> 100000 nM,700 nM,> 100000 nM,,,,,
[O-][S@+]1C[C@@H]2[C@@H](OCc3ccccc3)[C@H](OCc3ccccc3)[C@@H](COCc3ccccc3)O[C@@H]2c2ccccc21,,> 100000 nM,> 100000 nM,,,,,
[O-][S@+]1C[C@@H]2[C@@H](OCc3ccccc3)[C@H](OCc3ccccc3)[C@@H](COCc3ccccc3)O[C@@H]2c2c1ccc1ccccc21,> 100000 nM,2170 nM,2550 nM,96.7%,98.5%,79.4%,101%,94.5%
CC(C)(C)c1ccc2c(c1)[C@H]1O[C@H](COCc3ccccc3)[C@@H](OCc3ccccc3)[C@H](OCc3ccccc3)[C@H]1C[S@@+]2[O-],> 100000 nM,330 nM,1330 nM,97.1%,98.8%,60.2%,100%,86.9%
Cc1ccc2c(c1)[C@H]1O[C@H](COCc3ccccc3)[C@@H](OCc3ccccc3)[C@H](OCc3ccccc3)[C@H]1C[S@@+]2[O-],> 100000 nM,2910 nM,2570 nM,100%,101%,70.3%,101%,92.6%
Cc1cccc2c1SC[C@@H]1[C@@H](OCc3ccccc3)[C@H](OCc3ccccc3)[C@@H](COCc3ccccc3)O[C@H]21,> 100000 nM,2260 nM,> 100000 nM,97.5%,99.5%,68.8%,103%,85.4%
c1ccc(COC[C@H]2O[C@@H]3c4ccccc4SC[C@@H]3[C@@H](OCc3ccccc3)[C@@H]2OCc2ccccc2)cc1,> 100000 nM,2050 nM,3460 nM,97.6%,98.6%,58.1%,100%,85%
COc1ccc2c(c1)[C@H]1O[C@H](COCc3ccccc3)[C@@H](OCc3ccccc3)[C@H](OCc3ccccc3)[C@H]1C[S@@+]2[O-],8760 nM,2070 nM,2210 nM,97.2%,98%,27.2%,97.4%,55.4%
O=S1(=O)C[C@@H]2[C@@H](OCc3ccccc3)[C@H](OCc3ccccc3)[C@@H](COCc3ccccc3)O[C@@H]2c2c1ccc1ccccc21,> 100000 nM,3830 nM,2090 nM,,,,,
CC(C)(C)c1ccc2c(c1)[C@H]1O[C@H](CO)[C@@H](O)[C@H](O)[C@H]1CS2(=O)=O,,> 100000 nM,> 100000 nM,,,,,
[O-][S@@+]1C[C@@H]2[C@@H](OCc3ccccc3)[C@H](OCc3ccccc3)[C@@H](COCc3ccccc3)O[C@@H]2c2ccccc21,> 100000 nM,10300 nM,> 100000 nM,,,,,
O=S1(=O)C[C@@H]2[C@@H](OCc3ccccc3)[C@H](OCc3ccccc3)[C@@H](COCc3ccccc3)O[C@H]2c2ccccc21,> 100000 nM,3210 nM,4140 nM,,,,,
COc1ccc2c(c1)[C@H]1O[C@H](COCc3ccccc3)[C@@H](OCc3ccccc3)[C@H](OCc3ccccc3)[C@H]1CS2(=O)=O,> 100000 nM,1700 nM,1800 nM,,,,,
CC(C)(C)c1ccc2c(c1)[C@H]1O[C@H](COCc3ccccc3)[C@@H](OCc3ccccc3)[C@H](OCc3ccccc3)[C@H]1CS2,,> 100000 nM,> 100000 nM,,,,,
CC(C)(C)c1ccc2c(c1)[C@H]1O[C@H](CO)[C@@H](O)[C@H](O)[C@H]1CS2,,> 100000 nM,> 100000 nM,,,,,
CC(=O)OC[C@H]1O[C@@H]2c3cc(C(C)(C)C)ccc3S(=O)(=O)C[C@@H]2[C@@H](OC(C)=O)[C@@H]1OC(C)=O,,> 100000 nM,> 100000 nM,,,,,
O=S1(=O)C[C@@H]2[C@@H](OCc3ccccc3)[C@H](OCc3ccccc3)[C@@H](COCc3ccccc3)O[C@H]2c2c1ccc1ccccc21,,> 100000 nM,> 100000 nM,,,,,
CC(=O)OC[C@H]1O[C@@H]2c3cc(C(C)(C)C)ccc3SC[C@@H]2[C@@H](OC(C)=O)[C@@H]1OC(C)=O,,> 100000 nM,> 100000 nM,,,,,
Cc1ccc2c(c1)[C@@H]1O[C@H](COCc3ccccc3)[C@@H](OCc3ccccc3)[C@H](OCc3ccccc3)[C@H]1CS2(=O)=O,> 100000 nM,1690 nM,2340 nM,,,,,
c1ccc(COC[C@H]2O[C@@H]3c4c(ccc5ccccc45)SC[C@@H]3[C@@H](OCc3ccccc3)[C@@H]2OCc2ccccc2)cc1,> 100000 nM,7110 nM,> 100000 nM,,,,,

# From ChEMBL document CHEMBL3352507, “Preparation and antimalarial activity of a novel class of carbohydrate-derived, fused thiochromans” (Eur J Med Chem, 2014)
